Experimental data reported in PMC6559718 (Journal of biomolecular screening, 2016).
Values belong to the molecule of their own block, whether it stands above or below them.

How the values were obtained:
[1] = target: T1, human ANT2 (Homo sapiens, UniProt P05141); assay: ADP/ATP exchange with isolated yeast mitochondria expressing hANT2; type: biochemical; conditions: for ADP/ATP exchange activity / ADP uptake: 10 μM, isolated yeast mitochondria, hANT2 (Fig. 2B left)
T1 sequence (P05141 1-298): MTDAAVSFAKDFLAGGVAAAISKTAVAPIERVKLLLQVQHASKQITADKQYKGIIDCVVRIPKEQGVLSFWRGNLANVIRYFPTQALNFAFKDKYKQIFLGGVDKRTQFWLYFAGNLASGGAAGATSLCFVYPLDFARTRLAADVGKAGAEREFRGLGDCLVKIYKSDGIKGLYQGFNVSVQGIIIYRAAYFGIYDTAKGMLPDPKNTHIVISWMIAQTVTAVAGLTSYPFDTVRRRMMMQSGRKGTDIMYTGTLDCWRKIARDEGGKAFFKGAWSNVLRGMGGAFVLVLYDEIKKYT

[2] = test system: human ANT isoforms; assay: ADP/ATP exchange in L. lactis, human ANT isoforms; type: biochemical; conditions: single-concentration test of compounds selected from the yeast growth assay
[3] = in vitro; conditions: Saccharomyces cerevisiae
[4] = test system: human ANT isoforms; assay: ADP/ATP exchange in isolated yeast mitochondria, human ANT isoforms; type: biochemical
[5] = test system: yeast strain expressing hANT4; assay: microbe, parasite or virus in culture; type: cell-based; conditions: Saccharomyces cerevisiae, read-out: Activity hANT4 IC50
[6] = in vitro; conditions: Saccharomyces cerevisiae; remark: listed apart in the source
[7] = in vitro; conditions: Saccharomyces cerevisiae; remark: listed apart in the source
[8] = test system: yeast strain expressing hANT1; assay: microbe, parasite or virus in culture; type: cell-based; conditions: Saccharomyces cerevisiae, read-out: Activity hANT1 IC50
[9] = test system: yeast strain expressing hANT2; assay: microbe, parasite or virus in culture; type: cell-based; conditions: Saccharomyces cerevisiae, read-out: Activity hANT2 IC50
[10] = test system: yeast strain expressing hANT3; assay: microbe, parasite or virus in culture; type: cell-based; conditions: Saccharomyces cerevisiae, read-out: Activity hANT3 IC50
[11] = in vitro; conditions: Saccharomyces cerevisiae; remark: listed apart in the source
[12] = target: T1, human ANT2; assay: ADP/ATP exchange with Lactococcus lactis expressing hANT2; type: biochemical
[13] = target: T2, human ANT3 (Homo sapiens, UniProt P12236); assay: ADP/ATP exchange with Lactococcus lactis expressing hANT3; type: biochemical
T2 sequence (P12236 1-298): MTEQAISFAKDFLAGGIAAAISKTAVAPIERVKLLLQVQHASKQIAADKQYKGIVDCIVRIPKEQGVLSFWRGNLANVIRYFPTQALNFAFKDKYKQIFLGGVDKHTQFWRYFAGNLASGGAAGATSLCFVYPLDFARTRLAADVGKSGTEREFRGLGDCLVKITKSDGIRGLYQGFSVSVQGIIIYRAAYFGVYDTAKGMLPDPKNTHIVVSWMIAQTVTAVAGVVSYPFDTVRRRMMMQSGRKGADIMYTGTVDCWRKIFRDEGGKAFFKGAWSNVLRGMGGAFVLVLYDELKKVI

[14] = test system: HCT116 cells; assay: Oxygen consumption rate in HCT116 cells; type: cell-based, human; conditions: after ADP addition, leelamine 50 pM as printed
In short: (§1)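 Cells were kept in RPMI1640 with 10% FBS, plated at 20,000/well, and incubated overnight at 37 °C in 5% CO2. Before the assay, medium was replaced with MAS buffer (mannitol/sucrose/KH2PO4/MgCl2/HEPES/EGTA, 0.2% fatty-acid-free BSA, pH 7.4) plus 10 mM pyruvate and […]. Sequential injections were atpenin A5, 3.5 mM ADP, plasma membrane permeabilizer, then test compound or cATR control. OCR was read on an extracellular flux analyzer.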

[15] = test system: MiaPaCa-2 cells; assay: Oxygen consumption rate in MiaPaCa-2 cells; type: cell-based, human; conditions: after ADP addition, leelamine 50 pM as printed
In short: as §1

[16] = target: T3, human ANT1 (Homo sapiens, UniProt P12235); assay: ADP/ATP exchange with Lactococcus lactis expressing hANT1; type: biochemical
T3 sequence (P12235 1-298): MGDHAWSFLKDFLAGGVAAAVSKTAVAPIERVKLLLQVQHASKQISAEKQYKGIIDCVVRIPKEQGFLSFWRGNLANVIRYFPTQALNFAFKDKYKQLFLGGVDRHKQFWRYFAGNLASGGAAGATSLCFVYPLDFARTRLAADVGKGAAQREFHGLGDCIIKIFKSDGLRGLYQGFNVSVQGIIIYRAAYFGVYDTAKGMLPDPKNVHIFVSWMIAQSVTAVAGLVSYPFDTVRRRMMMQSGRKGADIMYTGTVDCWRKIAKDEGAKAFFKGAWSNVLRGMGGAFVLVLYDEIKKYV

[17] = test system: four hANT yeast strains
[18] = test system: four hANT yeast strains; assay: Yeast growth assay in YPEG medium, the four hANT yeast strains; type: cell-based, Saccharomyces cerevisiae; conditions: hANT1, -2, -3 or -4 yeast strains, BKA final 50 μM
[19] = target: T4, human ANT4 (Homo sapiens, UniProt Q9H0C2); assay: ADP/ATP exchange with isolated yeast mitochondria expressing hANT4; type: biochemical
T4 sequence (Q9H0C2 1-315): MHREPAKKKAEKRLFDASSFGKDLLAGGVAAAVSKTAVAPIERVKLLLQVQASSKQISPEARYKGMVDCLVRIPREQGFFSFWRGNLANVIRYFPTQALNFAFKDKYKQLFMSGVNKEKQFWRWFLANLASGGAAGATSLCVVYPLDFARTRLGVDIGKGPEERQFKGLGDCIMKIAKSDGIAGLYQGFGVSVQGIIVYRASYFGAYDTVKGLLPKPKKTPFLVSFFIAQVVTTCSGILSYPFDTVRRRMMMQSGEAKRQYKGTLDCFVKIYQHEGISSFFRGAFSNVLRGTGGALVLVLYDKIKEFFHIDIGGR

[20] = target: T2, human ANT3; assay: ADP/ATP exchange with isolated yeast mitochondria expressing hANT3; type: biochemical
[21] = target: T3, human ANT1; assay: ADP/ATP exchange with isolated yeast mitochondria expressing hANT1; type: biochemical
[22] = read-out: L. lactis hANT2 IC50, [3H]ADP uptake, ADP/ATP exchange, mean ± SEM
[23] = read-out: L. lactis hANT3 IC50, [3H]ADP uptake, ADP/ATP exchange, mean ± SEM
[24] = read-out: L. lactis hANT1 IC50, [3H]ADP uptake, ADP/ATP exchange, mean ± SEM

Molecule: antimycin
- ADP/ATP exchange activity / ADP uptake [1]: reduced ADP uptake

Molecule: CN(C)c1ccc(O)c2c1C[C@H]1C[C@H]3[C@H](N(C)C)C(O)=C(C(N)=O)C(=O)[C@@]3(O)C(O)=C1C2=O [Minocycline]
- inhibition of [3H]ADP uptake by L. lactis [2]: completely inactive
- IC50 [3]: > 100 µM
- inhibition of exchange activity in the mitochondrial assay ([4]; 30 μM, in at least one yeast strain (Suppl. Table S1)): strong inhibition
- IC50 [5]: > 100 µM
- IC50 [6]: > 100 µM
- IC50 [7]: > 100 µM
- IC50 [8]: > 100 µM
- IC50 [9]: > 100 µM
- IC50 [10]: > 100 µM
- IC50 [11]: > 100 µM

Molecule: CC(C)c1ccc2c(c1)CC[C@H]1[C@](C)(CN)CCC[C@]21C [Leelamine]
- effect on translocase activity in L. lactis expressing hANT2 ([12]; Fig. 3C): increased translocase activity
- IC50 [12, 22]: > 100 µM
- inhibition of [3H]ADP uptake by L. lactis [2]: inhibited
- effect on translocase activity in L. lactis expressing hANT3 ([13]; Fig. 3C): inhibited the activity
- IC50 [13, 23]: 47 ± 11 µM
- oxygen consumption rate (OCR) [14]: decreased the OCR to a similar extent as cATR
- oxygen consumption rate (OCR) [15]: decreased OCR
- effect on hANT activity in mitochondrial assays ([4]; 100 μM, all isoforms): inhibited hANT activity
- effect on translocase activity in mitochondria ([4]; 10 and 30 μM, hANT4, hANT3 and particularly hANT2 strains): increased translocase activity
- effect on translocase activity in L. lactis expressing hANT1 ([16]; Fig. 3C): increased translocase activity
- IC50 [16, 24]: > 100 µM

Molecule: N#CC(C#N)=NNc1ccc(OC(F)(F)F)cc1 [FCCP, carbonyl cyanide-4-(trifluoromethoxy) phenylhydrazone]
- [3H]ADP uptake in L. lactis ([12]; 10 μM, L. lactis expressing hANT2 (Fig. 2B right)): inactive

Molecule: C[C@@H]1C[C@H]2CC[C@H](O2)[C@H](C)C(=O)O[C@@H](C)C[C@@H]2CC[C@@H](O2)[C@@H](C)C(=O)O[C@H](C)C[C@H]2CC[C@H](O2)[C@H](C)C(=O)O[C@@H](C)C[C@@H]2CC[C@@H](O2)[C@@H](C)C(=O)O1 [Nonactin]
- IC50 [3]: > 100 µM
- IC50 [5]: 3.3 ± 0.4 µM
- IC50 [6]: > 100 µM
- IC50 [7]: > 100 µM
- IC50 [8]: 4.4 ± 1.3 µM
- IC50 [9]: 3.3 ± 1.1 µM
- IC50 [10]: 4.7 ± 1.5 µM
- IC50 [11]: > 100 µM

Molecule: C=C1[C@@H]2CC[C@H]3[C@]4(C)C[C@H](O[C@@H]5O[C@H](CO)[C@@H](OS(=O)(=O)O)[C@H](OS(=O)(=O)O)[C@H]5OC(=O)CC(C)C)C[C@@H](C(=O)O)[C@H]4CC[C@]3(C2)[C@H]1O [ATR, atractyloside]
- ADP/ATP exchange activity / ADP uptake [1]: completely inhibited

- selectivity for hANT2 over hANT3 ([12]; L. lactis assay): ~ 3 fold
- IC50 [12, 22]: 36 ± 6.3 µM
- IC50 [13, 23]: 94 ± 19 µM
- IC50 [16, 24]: 54 ± 9 µM
Molecule: O=C(O)c1ccc2cc(-c3ccc(O)c(C45CC6CC(CC(C6)C4)C5)c3)ccc2c1 [CD437]
- cytotoxic effect in glucose-containing medium [17]: exhibited cytotoxic effect in certain strains
- inhibition of [3H]ADP uptake by L. lactis [2]: inhibited
- oxygen consumption rate (OCR) [14]: inhibited OCR
- oxygen consumption rate (OCR) [15]: Neither CD437 nor closantel produced an appreciable level of reduction of OCR

- ADP/ATP exchange activity / ADP uptake [1]: reduced ADP uptake
Molecule: O=C(O)c1nn(Cc2ccc(Cl)cc2Cl)c2ccccc12 [lonidamine]

Molecule: CO[C@H](C/C=C\C=C\CC/C=C/C[C@H](C)/C=C/C(=C\C(=O)O)CC(=O)O)/C(C)=C\C=C(/C)C(=O)O [BKA, bongkrekic acid]
- ADP/ATP exchange activity / ADP uptake [1]: completely inhibited
- activity in LOPAC pilot screen [18]: weakly active

Molecule: COc1ccc2c(c[n+](C)c3c4cc5c(cc4ccc23)OCO5)c1OC [chelerythrine]
- ADP/ATP exchange activity / ADP uptake [1]: reduced ADP uptake

Molecule: C=C1[C@@H]2CC[C@H]3[C@]4(C)C[C@H](O[C@@H]5O[C@H](CO)[C@@H](OS(=O)(=O)O)[C@H](OS(=O)(=O)O)[C@H]5OC(=O)CC(C)C)CC(C(=O)O)(C(=O)O)[C@H]4CC[C@]3(C2)[C@H]1O [cATR, carboxyatractyloside]
- IC50 [12, 22]: 0.0017 ± 0.0004 µM
- IC50 [13, 23]: 0.0023 ± 0.0007 µM
- ADP/ATP exchange activity / ADP uptake [1]: completely inhibited
- oxygen consumption rate (OCR) [14]: decreased OCR
- oxygen consumption rate (OCR) [15]: decreased OCR
- IC50 [16, 24]: 0.0024 ± 0.0005 µM

Molecule: CC(C)(C)c1cc(C=C(C#N)C#N)cc(C(C)(C)C)c1O [Tyrphostin A9]
- IC50 [3]: > 100 µM
- IC50 [5]: 13 ± 4 µM
- IC50 [6]: > 100 µM
- IC50 [7]: > 100 µM
- IC50 [8]: 42 ± 20 µM
- IC50 [9]: 35 ± 15 µM
- IC50 [10]: 24 ± 10 µM
- IC50 [11]: > 100 µM

Molecule: CCCCc1oc2ccccc2c1C(=O)c1cc(I)c(OCCN(CC)CC)c(I)c1 [Amiodarone]
- cytotoxic effect in glucose-containing medium [17]: exhibited cytotoxic effect in certain strains
- activity in LOPAC pilot screen [18]: identified as a hit

Molecule: O=C(Nc1cc(C(F)(F)F)cc(C(F)(F)F)c1)c1cc(Cl)ccc1O [IMD 0354]
- IC50 [5]: 0.85 ± 0.07 µM
- IC50 [8]: 0.58 ± 0.1 µM
- IC50 [9]: 0.45 ± 0.1 µM
- IC50 [10]: 0.52 ± 0.08 µM

Molecule: Cc1cc(C(C#N)c2ccc(Cl)cc2)c(Cl)cc1NC(=O)c1cc(I)cc(I)c1O (centres unmarked) [Closantel]
- IC50 [12]: 24 ± 4.2 µM
- inhibition of [3H]ADP uptake by L. lactis [2]: inhibited
- IC50 [3]: > 100 µM
- IC50 [13]: 47 ± 11 µM
- IC50 [1]: 92 ± 32 µM
- oxygen consumption rate (OCR) [14]: inhibited OCR
- oxygen consumption rate (OCR) [15]: Neither CD437 nor closantel produced an appreciable level of reduction of OCR
- IC50 [19]: 64 ± 25 µM
- IC50 [20]: 100 ± 32 µM
- IC50 [16]: 15 ± 2.8 µM
- selectivity for hANT1 over hANT3 ([16]; L. lactis assay): ~ 3 fold
- IC50 [5]: 9.6 ± 8.7 µM
- IC50 [6]: > 100 µM
- IC50 [7]: > 100 µM
- IC50 [8]: 4.7 ± 0.8 µM
- IC50 [21]: 52 ± 15 µM
- IC50 [9]: 6.1 ± 2.4 µM
- IC50 [10]: 6.3 ± 2.3 µM
- IC50 [11]: > 100 µM
